# Compounds with a hit are over-represented: about 2.5% of the library has one in this group of screens.
# JMJD2C inh = inhibitors of human GASC-1 (JMJD2C) demethylase; Q9H3R0; GST-JMJD2C(1-420) H3K9me3 demethylation, DELFIA europium; inhibition, % at 2.35 µM; hit rate 0.069% among 330,000; AID 2099;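 active = more than half of a compound's replicate wells show inhibition beyond 50%, single wells judged on their own value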;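 also: signal counts dimethyl H3K9 product captured on neutravidin plate; 0% = median of DMSO wells and 100% = 0.3 times that DMSO median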
# ADAM10 inh = inhibitors of human ADAM10 | recombinant ADAM10, EDANS/DABCYL FRET peptide cleavage, 3 h | inhibition, % at 7 µM | hit rate 0.62% among 370,000 | AID 720582;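 active = inhibition above a per-campaign cutoff equal to the mean of compounds falling between control-based bounds plus 3 SD, cut at about 20% in these data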;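 also: 0% = DMSO wells while the 100% control is not disclosed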
# NR2E3 ag-1 = NR2E3 (human) agonism | Q9Y5X4 | GST-NR2E3/biotin-RetCOR TR-FRET, 1536-well | inhibition of corepressor binding, % at 4.78 µM | hit rate 0.12% among 320,000 | AID 2300;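 active = percent inhibition above the cutoff of mean plus 3 SD of all tested compounds, set per screening campaign, cut at about 20% in these data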;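 also: 0% = DMSO wells and 100% = biotin wells as full block of FRET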
# Target sequence (Q9Y5X4 whole entry, looked up): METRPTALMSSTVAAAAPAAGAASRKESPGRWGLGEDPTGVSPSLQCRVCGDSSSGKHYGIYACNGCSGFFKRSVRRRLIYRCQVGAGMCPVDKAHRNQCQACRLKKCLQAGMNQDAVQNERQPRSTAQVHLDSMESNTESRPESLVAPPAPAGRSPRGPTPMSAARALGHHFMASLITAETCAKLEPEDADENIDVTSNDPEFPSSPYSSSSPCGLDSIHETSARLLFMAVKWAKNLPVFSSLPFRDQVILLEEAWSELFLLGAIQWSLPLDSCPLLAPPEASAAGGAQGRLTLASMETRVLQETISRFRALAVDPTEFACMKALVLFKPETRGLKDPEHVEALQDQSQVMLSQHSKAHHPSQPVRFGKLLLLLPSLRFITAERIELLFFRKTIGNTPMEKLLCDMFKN
#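 Material – GST-tagged NR2E3 plus biotinylated RetCOR corepressor · Quantity – NR2E3 fusion 1.35 nM · Times – 5 h incubation at 4 °C · Medium – pH 7.5 Tris-based buffer · Technique – TR-FRET, Eu(K)-anti-GST donor, streptavidin-D2 acceptor, ex 340, em 617/671 nm · Benchmarks – high control biotin, low control 0.6% DMSO · Format – 1536-well plates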
# proKLK7 act = activates the human kallikrein-7 zymogen | P49862 | purified proKLK7, EDANS-DABCYL substrate fluorescence; 100% is mature enzyme control, 0% vehicle | activation, % at 7 µM | hit rate 0.9% among 370,000;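 active = activation above the mean of all tested compounds plus 3 SD, computed per campaign excluding outliers beyond control limits, cut at about 13% in these data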
# Target sequence (P49862 whole entry, looked up): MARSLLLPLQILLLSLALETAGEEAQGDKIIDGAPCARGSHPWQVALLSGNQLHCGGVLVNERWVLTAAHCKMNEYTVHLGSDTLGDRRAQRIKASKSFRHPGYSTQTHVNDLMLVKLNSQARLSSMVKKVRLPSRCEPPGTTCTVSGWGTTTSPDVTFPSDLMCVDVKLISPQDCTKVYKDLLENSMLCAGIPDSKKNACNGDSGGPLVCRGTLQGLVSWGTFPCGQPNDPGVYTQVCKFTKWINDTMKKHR
# ADAM17 inh = inhibitors of human ADAM17; recombinant ADAM17, EDANS/DABCYL FRET peptide cleavage; inhibition, % at 6.95 µM; hit rate 0.83% among 370,000; AID 720648;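 active = inhibition above the mean of compounds lying between control limits plus 3 SD, set per campaign, cut at about 8.5% in these data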;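 also: 0% = DMSO-only wells as the low control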
# NR2E3 ag-2 = agonists of human NR2E3 nuclear receptor | inhibition of corepressor binding, % at 3.98 µM | hit rate 0.35% among 360,000 | CHO-S Gal4-NCOR/VP16-NR2E3 two-hybrid, luciferase | AID 602229 | Q9Y5X4;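 active = inhibition above the mean of all tested compounds plus 3 SD, cut at about 70% in these data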;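 also: 0% = DMSO with NR2E3 transfected cells and 100% = cells lacking NR2E3 construct; higher means lower luciferase signal from less NR2E3 corepressor binding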
# KLK7 act conf = confirmation of human kallikrein-7 zymogen activators. shares compounds with proKLK7 act. purified proKLK7, EDANS-DABCYL substrate fluorescence; scaled: vehicle 0, mature enzyme 100. activation, % at 7 µM. hit rate 68% among 3,200. AID 686949;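 active = activation, as change over the incubation, above the mean of all tested compounds plus 3 SD, cut at about 13% in these data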
# EDANS-DABCYL int = optically interferes with EDANS-DABCYL signal, flagging KLK7 hits. shares compounds with proKLK7 act. EDANS-DABCYL substrate fluorescence interference, no enzyme, 4 h; solvent 0%, active enzyme control 100%. activation, % at 7 µM. hit rate 80% among 3,200;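 active = activation above the all-compound mean plus 3 SD, ignoring values outside control-based bounds, cut at about 4.8% in these data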;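 also: value is the 4 h activation minus the activation read at time zero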
# EDANS interf = optically interferes with EDANS-DABCYL fluorescence, kallikrein-7 activator counter-screen | shares compounds with proKLK7 act | EDANS-DABCYL peptide fluorescence interference, no enzyme | EC50, µM | hit rate 20% among 250;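 active = compounds that raise the fluorescence signal in this interference counterscreen, with EC50 at or below 10 µM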;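 also: intact quenched peptide substrate alone read at 355 nm excitation and 520 nm emission; signal is fluorescence gain from T0 to T4 after four hours at room temperature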
# * hit, by the source's call; i = inactive; x = no result given.
SMILES,JMJD2C inh,ADAM10 inh,NR2E3 ag-1,proKLK7 act,ADAM17 inh,NR2E3 ag-2,KLK7 act conf,EDANS-DABCYL int,others
COc1cccc(N2CCN(c3nc(C)c(C)c(=O)[nH]3)CC2)c1,4,5,0,-1,3,-27,x,x,
Cc1nn(-c2ccc(F)cc2)c2sc(C(=O)OC3CCOC3=O)cc12 (stereo unspecified),12,-281,3,20*,-47,0,24*,23*,
Cn1nc(C(F)(F)F)c(/C=N/OC(=O)c2ccccc2)c1SCc1ccc(Cl)cc1,5,-5,-3,0,-5,-13,x,x,
COc1ccc(C2=NN(c3ccc(C(=O)O)cc3)C(c3ccc(OC)c(OC)c3)C2)cc1 (stereo unspecified),9,i,1,67*,i,7,65*,63*,
COc1ccc(CCC(=O)NNC(=O)c2cc(Cl)ccc2OC)cc1OC,-2,1,0,0,-3,-8,x,x,
CCC(=O)Nc1ccc(NC(=O)CSc2nnc(-c3ccco3)n2CC)cc1,-1,5,3,0,-4,-14,x,x,
O=c1[nH]c(=O)c2nc(-c3ccc(Cl)cc3)cnc2[nH]1,7,i,2,57*,-366,-17,70*,69*,
O=C(COC(=O)Cc1ccc(Cl)cc1)Nc1ccccc1-c1ccccc1,1,3,-3,1,4,8,x,x,
Cc1cccc(C)c1OCc1cccc(C2Nc3ccccc3C(=O)N2Cc2ccco2)c1 (stereo unspecified),x,-338,x,x,-112,x,x,x,
CN1CCSc2ccc(C(=O)NCc3ccccc3F)cc21,26,i,0,29*,-380,-63,31*,13*,EDANS interf=>70
CN(C)S(=O)(=O)c1cc(NC(=O)COC(=O)Cc2ccc(Cl)cc2Cl)ccc1Cl,-15,10,3,0,5,-9,x,x,
Cc1ccc2nc3c(cc(C(N)=S)c(=N)n3CCCOC(C)C)c(=O)n2c1,7,i,1,14*,-366,-30,3,3,
CCN(CC)S(=O)(=O)c1ccc(C)c(NC(=O)CNc2cccc(S(=O)(=O)N3CCCC3)c2)c1,-8,-2,2,0,3,0,x,x,
Cc1cccc2c(C(=O)O)c3cccc(C)c3nc12,11,i,1,28*,-349,5,49*,42*,EDANS interf=>69
CCc1nc2c(OCCc3cccc(OC)c3)cccn2c1N(C=O)Cc1ccc(OC)cc1,x,-4,x,1,1,32,x,x,
CCN1C(=O)c2cccc3c(S(=O)(=O)N(C)C)ccc1c23,x,i,x,65*,-288,-10,73*,75*,
CCCc1cc(=O)oc2c3c(cc(OCC(=O)NCc4ccncc4)c12)OC(C)(C)CC3,28,i,0,-7,i,-19,x,x,
CC(C)CNC(=O)COC(=O)c1cc(Cl)cc(Cl)c1N,-4,i,-11,21*,-482,-9,-9,-16,
Cc1ccc(-c2nc(=S)c3c(n2Cc2ccco2)CCCC3)cc1,x,-4,x,0,-3,-10,x,x,
O=C(O)CCc1nn2cc(-c3ccccc3)nc2[nH]c1=O,1,i,1,56*,-312,4,72*,81*,
CN(CCC#N)C(=O)COC(=O)c1cc(Cl)cc(Cl)c1N,10,i,2,16*,-473,29,12,11*,
COc1ccccc1NC(=O)Nc1nc(CC(=O)Nc2ccc(OC)c(OC)c2)cs1,9,2,2,0,4,3,x,x,
CC1CCCCC1NC(=O)CN1C(=O)c2cccc(N)c2C1=O (stereo unspecified),-17,-344,x,34*,-139,-3,78*,70*,
COCCCNC(=O)c1nnn2c1nc(N)c1cc(Cl)ccc12,x,-339,x,15*,-82,x,40*,40*,
COCCN1C=C(C(=O)OC)C(c2ccccc2Cl)C(C(=O)OC)=C1,7,i,3,42*,i,7,-31,-12,
SMILES,JMJD2C inh,ADAM10 inh,NR2E3 ag-1,proKLK7 act,ADAM17 inh,NR2E3 ag-2,KLK7 act conf,EDANS-DABCYL int,others
COCCCNC(=O)C[C@H]1C[C@H](C(=O)N2CCCCC2)[C@@]2(C)c3[nH]c4cc(-c5ccco5)ccc4c3CCN2C1=O,x,-448,x,170*,-132,-15,88*,114*,
C=CCN1CN(S(=O)(=O)c2cccc(Cl)c2)c2nc3ccccc3nc21,-4,-299,4,0,-97,-6,x,x,
COc1cccc(-c2c(C(=O)N/N=C/c3ccc(C)s3)nnn2-c2nonc2N)c1,1,8,3,2,-5,-1,x,x,
Cc1noc(C)c1COC(=O)c1cccc(S(=O)(=O)N2CCOCC2)c1,12,4,-2,0,-5,-3,x,x,
COc1ccccc1-c1nnc(SC2CCc3ccccc3NC2=O)s1 (stereo unspecified),2,-23,0,13*,-11,-7,-4,6.3*,
O=S1(=O)c2ccc(Br)cc2OC[C@H](Cc2ccccc2)N1Cc1cn(Cc2ccc(Br)cc2)nn1,x,-3,x,0,3,x,x,x,
CCCCNC(=O)c1cc2c(=O)n3cccc(C)c3nc2n(Cc2ccncc2)c1=N,-1,i,4,45*,i,11,0,-2,
COc1ccccc1Oc1coc2c(CN(C)C)c(O)ccc2c1=O,3,i,3,62*,i,-31,63*,69*,
CC(=O)c1ccc(N2CCN(S(=O)(=O)c3cc4c(cc3C)NC(=O)CO4)CC2)cc1,4,-1,-9,20*,-5,-5,11,8.1*,
CSc1ccccc1NC(=O)C1(C)CCN1C(=O)Cc1ccccc1Cl (stereo unspecified),x,-9,x,0,-1,3,x,x,
O=C(c1ccncc1)N1N=C(c2ccc(Br)cc2)CC1c1ccccc1O (stereo unspecified),-6,13,2,0,7,-6,x,x,
OC1(C#Cc2c(-c3ccsc3)oc3ccc(N4CCOCC4)cc23)CCCCC1,17,-109,5,-41,-34,-28,x,x,

# High-throughput results as filed in PubChem.
